In PMC7225057 (Journal of molecular biology, 2020):
Residue numbers refer to the chain shown, from its start. Residues, ends and D or L forms follow the SMILES beside them. *: point of attachment. FITC = O=C1OC2(c3ccc(O)cc3Oc3cc(O)ccc32)c2ccc(NC(=S)*)cc21; Ahx = NCCCCCC(=O)O

Tests used:
[1] = system: PTH type 1 receptor (PTH1R); details: cited from earlier work
[2] = system: CTR ECD; details: isolated ECD; cited from earlier work
[3] = system: glucagon-like peptide 1 receptor (GLP-1R); details: cited from earlier work
[4] = system: glucagon-like peptide 1 receptor (GLP-1R); details: cited from earlier work; remark: listed apart in the source
[5] = system: CTR; details: cited from earlier work
[6] = molecular target: T1, RAMP1-CTR.34–141 WT (inactive PNGase F) (Homo sapiens, UniProt O60894+P30988, fusion); assay: FP saturation binding, RAMP1-CTR.34–141 WT, inactive PNGase F; details: Figure S8D, 10 nM probe, pH 7.4, mean ± SEM, N = 3
T1 sequence (P30988 34-141): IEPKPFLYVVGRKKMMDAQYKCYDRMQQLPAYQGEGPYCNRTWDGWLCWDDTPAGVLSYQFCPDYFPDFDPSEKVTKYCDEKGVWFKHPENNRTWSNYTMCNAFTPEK
Procedure, shortened: (§1)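 RAMP1-CTR ECD fusion WT was expressed in HEK293S GnTI cells, TEV-cleaved to remove MBP, then purified by IMAC/SEC. FP saturation binding at room temperature used 10 nM FITC-peptide probe and titrated receptor. Buffer: HEPES pH 7.4 with BSA, maltose, EDTA, Tween 20. Duplicates, pKD by nonlinear fit.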

[7] = molecular target: T2, RAMP1-CTR.34–141 N130D (Homo sapiens, UniProt O60894+P30988, N130D/fusion); assay: FP saturation binding, RAMP1-CTR.34–141 N130D; details: Figure S8D; no enzyme; 10 nM probe, pH 7.4; mean ± SEM, N = 3
T2 sequence (P30988 34-141 N130D): T1 sequence (P30988 34-141) with N97D

[8] = molecular target: RAMP1-CTR.34–141 WT (PNGase F) (Homo sapiens, UniProt O60894+P30988, N125D/N130D/N73D); assay: FP saturation binding, RAMP1-CTR.34–141 WT, PNGase F; details: Figure S8D, 10 nM probe, pH 7.4, N = 3
Procedure, shortened: as §1

[9] = system: Pituitary adenylate cyclase activating polypeptide (PACAP) type I (PAC1) receptor; details: tunicamycin treatment, binding capacity not altered; cited from earlier work
[10] = molecular target: T3, CTR.38–141 N130D (CTR ECD; HEK293S GnTI^−, Endo H) (Homo sapiens, UniProt P30988, N130D); assay: FP saturation binding, CTR.38–141 N130D, Endo H; details: N130D vs Endo H-treated WT
T3 sequence (P30988 38-141 N130D): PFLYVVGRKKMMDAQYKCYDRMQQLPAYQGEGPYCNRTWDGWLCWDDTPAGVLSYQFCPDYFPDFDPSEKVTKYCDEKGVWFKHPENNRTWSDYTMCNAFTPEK

[11] = molecular target: T4, Glycan-free CTR.38–141 WT (CTR ECD; E. coli) (Homo sapiens, UniProt P30988); assay: FP saturation binding, glycan-free CTR.38–141 WT; details: glycan-free vs Endo H-treated WT
T4 sequence (P30988 38-141): T3 sequence (P30988 38-141 N130D) with D93N

[12] = system: IL-7 receptor α unit (IL-7Rα) ectodomain; details: cited from earlier work

PTH: PTH, ligand of PTH type 1 receptor
binding affinity, N161D mutation ([1]; N161D mutation of PTH1R): did not change the binding affinity for PTH
binding affinity after tunicamycin ([1]; human PTH1R expressed in mammalian cells, tunicamycin treatment): no changes in PTH binding affinity

calcitonin
binding affinity enhancement by CTR N-glycosylation [2]: ~ 10 fold

GLP-1: GLP-1, ligand of glucagon-like peptide 1 receptor
signaling potency, double mutation of two N-glycosylation sites [3]: significantly reduced GLP-1 affinity and signaling potency
affinity, double mutation of two N-glycosylation sites [4]: significantly reduced GLP-1 affinity

salmon calcitonin
affinity vs human calcitonin [5]: higher affinity than human calcitonin

CC(C)C[C@H](NC(=O)[C@H](CCCNC(=N)N)NC(=O)[C@@H](NC(=O)[C@H](CC(C)C)NC(=O)[C@H](Cc1ccccc1)NC(=O)[C@H](CC(N)=O)NC(=O)[C@H](C)NC(=O)CCCCCNC(=S)Nc1ccc2c(c1)C(=O)OC21c2ccc(O)cc2Oc2cc(O)ccc21)C(C)C)C(=O)N[C@@H](CCC(N)=O)C(=O)N[C@H](C(=O)N[C@@H](Cc1ccc(O)cc1)C(=O)N1CCC[C@H]1C(=O)N[C@@H](CCCNC(=N)N)C(=O)N[C@H](C(=O)N[C@@H](CC(N)=O)C(=O)N[C@H](C(=O)NCC(=O)N[C@@H](C)C(=O)N[C@@H](CC(N)=O)C(=O)N[C@H](C(=O)N[C@@H](Cc1ccc(O)cc1)C(N)=O)[C@@H](C)O)C(C)C)[C@@H](C)O)[C@@H](C)O [FITC-AC413(6–25)] ({FITC-Ahx}-ANFLVRLQTYPRTNVGANTY-NH2; N-terminus and C-terminus assumed)
pKD [6]: 6.01 ± 0.03
pKD [7]: 5.12 ± 0.07
pKD [8]: < 5.0

PACAP-27
affinity decrease by tunicamycin [9]: 30 fold

C[C@@H](O)[C@H](NC(=O)[C@H](CC(N)=O)NC(=O)[C@@H](NC(=O)[C@H](CCCNC(=N)N)NC(=O)[C@@H]1CCCN1C(=O)[C@H](Cc1ccc(O)cc1)NC(=S)Nc1ccc2c(c1)C(=O)OC21c2ccc(O)cc2Oc2cc(O)ccc21)[C@@H](C)O)C(=O)NCC(=O)N[C@@H](CO)C(=O)NCC(=O)N[C@H](C(=O)N1CCC[C@H]1C(N)=O)[C@@H](C)O [FITC-sCT(22–32)] ({FITC}-YPRTNTGSGTP-NH2)
affinity decrease [10]: over 5 fold
affinity decrease [11]: over 5 fold

IL-7: IL-7, ligand of IL-7 receptor α unit
association rate with N-glycosylated receptor [12]: accelerated association rate
effect of N-glycosylation on binding affinity [12]: significantly increased IL-7 binding affinity
